pKi: −log10 of the molar value.
What was measured:
Rattus norvegicus [1] = assay: Effective dose for antagonism ofpCA-Induced excitation was determined by oral administration; format: functional
In short: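 Oral pretreatment of overnight-fasted male Wistar rats (200-250 g), then medetomidine 0.10 mg/kg iv (reversal means no loss of righting) or pCA 5 mg/kg sc (excitation scored 0-3 over 15 min from 45 min after pCA; inhibition means score <2). Doses taken from a geometric series.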

[2] = target: 5-hydroxytryptamine receptor 2A (Homo sapiens, UniProt P28223); assay: Inhibition of [125I]- R91150 binding to 5-hydroxytryptamine 2A receptor
Chain of 5-hydroxytryptamine receptor 2A (P28223 whole entry): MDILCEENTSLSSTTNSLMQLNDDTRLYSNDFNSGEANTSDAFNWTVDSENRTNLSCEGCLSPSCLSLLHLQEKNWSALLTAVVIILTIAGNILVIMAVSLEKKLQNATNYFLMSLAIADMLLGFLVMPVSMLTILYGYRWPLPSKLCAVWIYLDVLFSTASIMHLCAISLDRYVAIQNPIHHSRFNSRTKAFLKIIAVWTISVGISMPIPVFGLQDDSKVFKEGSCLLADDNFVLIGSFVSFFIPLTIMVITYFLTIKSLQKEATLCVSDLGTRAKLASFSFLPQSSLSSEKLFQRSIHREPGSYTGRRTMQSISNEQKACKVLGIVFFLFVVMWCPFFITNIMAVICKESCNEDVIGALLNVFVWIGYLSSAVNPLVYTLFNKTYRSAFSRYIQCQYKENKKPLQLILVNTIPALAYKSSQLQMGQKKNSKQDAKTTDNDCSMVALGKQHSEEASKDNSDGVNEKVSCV
In short: (§1)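 Radioligand competition binding on membranes from cell lines carrying the human target, incubated with the labelled ligand under optimized conditions. Separation by filtration, except α1A and D3, which used scintillation proximity assay.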

[3] = target: T1, Adrenergic receptor alpha-1 (Homo sapiens, UniProt P35348+P25100+P35368); assay: Inhibition of [3H]- prazosin binding to alpha-1 adrenergic receptor; format: protein assay; in short: as §1
T1 sequence (P35348 whole entry): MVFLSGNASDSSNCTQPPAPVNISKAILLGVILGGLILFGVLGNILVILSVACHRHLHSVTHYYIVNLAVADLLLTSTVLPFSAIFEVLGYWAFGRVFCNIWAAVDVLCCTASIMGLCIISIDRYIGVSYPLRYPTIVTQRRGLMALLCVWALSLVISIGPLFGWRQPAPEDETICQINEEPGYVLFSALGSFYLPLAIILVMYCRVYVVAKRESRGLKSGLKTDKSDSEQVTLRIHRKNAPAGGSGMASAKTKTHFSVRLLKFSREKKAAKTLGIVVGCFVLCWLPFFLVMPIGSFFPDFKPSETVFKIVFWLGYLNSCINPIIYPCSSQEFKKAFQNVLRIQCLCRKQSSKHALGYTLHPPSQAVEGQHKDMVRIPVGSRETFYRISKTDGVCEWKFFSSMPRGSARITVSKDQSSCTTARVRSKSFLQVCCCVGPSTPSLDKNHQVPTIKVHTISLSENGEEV
T1 sequence (P25100 whole entry): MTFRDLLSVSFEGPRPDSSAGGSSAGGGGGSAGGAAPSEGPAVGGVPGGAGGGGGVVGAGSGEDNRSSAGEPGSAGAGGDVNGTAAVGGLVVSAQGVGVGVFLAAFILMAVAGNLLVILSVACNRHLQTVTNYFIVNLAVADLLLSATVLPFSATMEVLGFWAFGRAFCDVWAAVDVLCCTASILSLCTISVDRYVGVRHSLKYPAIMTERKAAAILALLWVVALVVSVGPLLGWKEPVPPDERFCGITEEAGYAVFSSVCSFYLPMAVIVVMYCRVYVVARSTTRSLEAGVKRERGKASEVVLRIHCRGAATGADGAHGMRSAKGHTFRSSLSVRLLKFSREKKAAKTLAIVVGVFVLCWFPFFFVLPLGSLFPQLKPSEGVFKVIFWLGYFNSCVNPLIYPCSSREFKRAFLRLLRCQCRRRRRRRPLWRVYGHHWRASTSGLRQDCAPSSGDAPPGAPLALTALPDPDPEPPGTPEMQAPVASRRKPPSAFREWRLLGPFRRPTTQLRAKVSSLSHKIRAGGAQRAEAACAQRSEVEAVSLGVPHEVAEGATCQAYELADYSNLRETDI
T1 sequence (P35368 whole entry): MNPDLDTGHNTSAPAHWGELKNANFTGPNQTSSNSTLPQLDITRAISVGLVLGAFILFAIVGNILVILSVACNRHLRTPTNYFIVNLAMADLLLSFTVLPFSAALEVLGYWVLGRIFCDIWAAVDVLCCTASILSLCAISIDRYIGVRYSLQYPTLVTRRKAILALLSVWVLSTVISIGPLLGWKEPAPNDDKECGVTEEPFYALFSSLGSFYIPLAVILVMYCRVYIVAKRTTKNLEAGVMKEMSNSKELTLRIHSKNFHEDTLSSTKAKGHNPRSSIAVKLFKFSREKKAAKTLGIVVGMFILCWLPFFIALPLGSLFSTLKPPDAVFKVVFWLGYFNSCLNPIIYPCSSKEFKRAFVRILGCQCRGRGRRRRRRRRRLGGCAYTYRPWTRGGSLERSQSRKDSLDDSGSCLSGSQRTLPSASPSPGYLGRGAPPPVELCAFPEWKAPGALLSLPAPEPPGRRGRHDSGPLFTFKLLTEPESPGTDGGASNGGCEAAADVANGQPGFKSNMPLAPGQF

[4] = target: Norepinephrine transporter (Rattus norvegicus, UniProt Q9WTR4); assay: Inhibition of [3H]-nisoxetine binding to Norepinephrine transporter from rat cortex
Chain of Norepinephrine transporter (Q9WTR4 whole entry): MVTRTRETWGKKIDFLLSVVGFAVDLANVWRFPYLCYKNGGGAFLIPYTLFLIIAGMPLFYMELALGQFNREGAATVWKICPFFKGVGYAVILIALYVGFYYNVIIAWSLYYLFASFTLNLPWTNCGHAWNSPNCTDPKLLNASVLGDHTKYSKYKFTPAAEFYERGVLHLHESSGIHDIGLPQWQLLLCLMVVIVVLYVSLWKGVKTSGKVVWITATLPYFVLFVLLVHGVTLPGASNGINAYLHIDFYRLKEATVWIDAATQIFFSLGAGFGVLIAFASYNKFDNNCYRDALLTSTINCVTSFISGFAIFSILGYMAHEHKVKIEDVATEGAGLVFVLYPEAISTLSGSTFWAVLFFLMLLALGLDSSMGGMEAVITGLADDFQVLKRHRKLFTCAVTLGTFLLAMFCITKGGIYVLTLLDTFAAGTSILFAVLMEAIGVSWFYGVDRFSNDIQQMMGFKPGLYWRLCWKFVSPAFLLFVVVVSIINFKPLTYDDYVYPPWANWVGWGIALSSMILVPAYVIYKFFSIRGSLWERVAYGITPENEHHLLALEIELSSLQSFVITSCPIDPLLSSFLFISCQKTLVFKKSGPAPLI
In short: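 Radioligand competition on rat cortex membranes, incubated under optimized conditions. Stopped by rapid filtration. Ki by Cheng-Prusoff.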

[5] = target: Sodium-dependent dopamine transporter (Rattus norvegicus, UniProt P23977); assay: Inhibition of [3H]WIN-35428 binding to Dopamine transporter of rat striatum; format: tissue-based
Chain of Sodium-dependent dopamine transporter (P23977 whole entry): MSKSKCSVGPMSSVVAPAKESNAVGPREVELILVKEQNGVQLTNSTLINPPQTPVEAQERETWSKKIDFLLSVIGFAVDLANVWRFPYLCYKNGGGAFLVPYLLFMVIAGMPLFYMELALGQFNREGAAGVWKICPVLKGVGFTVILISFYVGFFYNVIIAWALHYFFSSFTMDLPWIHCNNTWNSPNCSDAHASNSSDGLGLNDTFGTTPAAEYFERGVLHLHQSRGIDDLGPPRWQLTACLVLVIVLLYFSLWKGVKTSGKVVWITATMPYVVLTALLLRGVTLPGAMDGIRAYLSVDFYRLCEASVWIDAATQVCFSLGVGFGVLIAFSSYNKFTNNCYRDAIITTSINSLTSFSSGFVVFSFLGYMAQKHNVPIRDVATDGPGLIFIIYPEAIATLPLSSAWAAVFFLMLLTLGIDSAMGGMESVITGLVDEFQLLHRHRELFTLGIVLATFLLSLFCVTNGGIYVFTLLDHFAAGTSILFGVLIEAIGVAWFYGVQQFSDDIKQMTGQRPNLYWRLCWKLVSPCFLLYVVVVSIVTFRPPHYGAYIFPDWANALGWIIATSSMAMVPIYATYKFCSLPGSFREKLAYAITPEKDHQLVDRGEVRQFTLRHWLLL
In short: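 Competition binding using rat striatum membranes incubated with the radioligand under optimized conditions, separated by filtration.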

[6] = target: T2, 5-hydroxytryptamine receptor 1A (Homo sapiens, UniProt P08908); assay: Inhibition of [3H]8-OH-DPAT binding to 5-hydroxytryptamine 1A receptor; in short: as §1
T2 sequence (P08908 whole entry): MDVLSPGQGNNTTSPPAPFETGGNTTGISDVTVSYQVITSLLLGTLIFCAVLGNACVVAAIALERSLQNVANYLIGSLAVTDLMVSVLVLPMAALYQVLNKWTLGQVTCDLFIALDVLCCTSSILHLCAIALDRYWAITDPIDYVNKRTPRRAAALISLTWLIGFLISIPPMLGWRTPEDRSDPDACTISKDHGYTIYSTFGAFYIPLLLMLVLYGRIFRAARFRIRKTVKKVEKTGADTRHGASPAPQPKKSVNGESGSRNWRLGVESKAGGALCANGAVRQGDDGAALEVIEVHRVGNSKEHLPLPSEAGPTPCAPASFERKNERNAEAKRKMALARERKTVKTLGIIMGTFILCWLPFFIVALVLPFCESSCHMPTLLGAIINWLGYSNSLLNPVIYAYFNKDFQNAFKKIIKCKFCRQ

[7] = target: T3, 5-hydroxytryptamine receptor 2C (Homo sapiens, UniProt P28335); assay: Inhibition of [3H]- mesulergine binding to 5-hydroxytryptamine 2C receptor; in short: as §1
T3 sequence (P28335 whole entry): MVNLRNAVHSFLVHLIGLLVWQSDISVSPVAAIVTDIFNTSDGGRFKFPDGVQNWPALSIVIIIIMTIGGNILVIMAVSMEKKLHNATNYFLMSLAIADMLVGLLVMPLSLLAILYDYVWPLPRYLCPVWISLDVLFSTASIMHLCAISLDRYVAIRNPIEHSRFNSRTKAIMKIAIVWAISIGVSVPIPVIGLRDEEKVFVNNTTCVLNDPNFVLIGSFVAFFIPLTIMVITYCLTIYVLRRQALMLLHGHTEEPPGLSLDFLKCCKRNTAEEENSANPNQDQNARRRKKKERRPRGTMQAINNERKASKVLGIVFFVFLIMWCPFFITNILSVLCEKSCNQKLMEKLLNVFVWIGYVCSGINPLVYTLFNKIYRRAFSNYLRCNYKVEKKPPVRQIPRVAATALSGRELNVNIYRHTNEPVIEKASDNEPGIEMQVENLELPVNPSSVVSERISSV

D(2) dopamine receptor = D(2) dopamine receptor (Homo sapiens, UniProt P14416); assay: Inhibition of [3H]spiperone binding to Dopamine receptor D2; in short: as §1
Chain of D(2) dopamine receptor (P14416 whole entry): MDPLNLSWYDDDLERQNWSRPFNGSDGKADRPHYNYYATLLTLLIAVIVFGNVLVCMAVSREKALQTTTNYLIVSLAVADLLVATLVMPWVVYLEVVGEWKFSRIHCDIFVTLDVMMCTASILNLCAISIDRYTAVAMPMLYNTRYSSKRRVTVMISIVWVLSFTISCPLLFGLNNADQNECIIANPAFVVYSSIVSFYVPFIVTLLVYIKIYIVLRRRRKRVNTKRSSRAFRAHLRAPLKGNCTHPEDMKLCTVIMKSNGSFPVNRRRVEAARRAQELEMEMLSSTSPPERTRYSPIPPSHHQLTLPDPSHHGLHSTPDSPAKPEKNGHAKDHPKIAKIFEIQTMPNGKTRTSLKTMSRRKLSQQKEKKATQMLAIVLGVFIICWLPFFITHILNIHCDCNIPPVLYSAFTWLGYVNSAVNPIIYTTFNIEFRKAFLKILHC

D(4) dopamine receptor = target: T4, D(4) dopamine receptor (Homo sapiens, UniProt P21917); assay: Inhibition of [3H]spiperone binding to Dopamine receptor D4; in short: as §1
T4 sequence (P21917 whole entry): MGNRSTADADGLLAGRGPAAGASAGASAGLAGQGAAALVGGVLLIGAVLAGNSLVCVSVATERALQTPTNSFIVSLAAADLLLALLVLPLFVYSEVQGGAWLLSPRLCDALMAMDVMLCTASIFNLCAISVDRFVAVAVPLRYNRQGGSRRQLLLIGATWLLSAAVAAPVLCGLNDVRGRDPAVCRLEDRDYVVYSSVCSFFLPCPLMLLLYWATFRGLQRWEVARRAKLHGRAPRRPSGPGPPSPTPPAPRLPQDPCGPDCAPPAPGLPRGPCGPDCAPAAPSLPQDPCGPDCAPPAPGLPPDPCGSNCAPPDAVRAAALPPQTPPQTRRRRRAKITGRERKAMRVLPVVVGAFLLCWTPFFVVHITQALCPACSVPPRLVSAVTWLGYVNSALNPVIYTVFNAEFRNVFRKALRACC

Histamine H1 receptor = Histamine H1 receptor (Homo sapiens, UniProt P35367); assay: Inhibition of [3H]pyrilamine binding to Histamine H1 receptor
Chain of Histamine H1 receptor (P35367 whole entry): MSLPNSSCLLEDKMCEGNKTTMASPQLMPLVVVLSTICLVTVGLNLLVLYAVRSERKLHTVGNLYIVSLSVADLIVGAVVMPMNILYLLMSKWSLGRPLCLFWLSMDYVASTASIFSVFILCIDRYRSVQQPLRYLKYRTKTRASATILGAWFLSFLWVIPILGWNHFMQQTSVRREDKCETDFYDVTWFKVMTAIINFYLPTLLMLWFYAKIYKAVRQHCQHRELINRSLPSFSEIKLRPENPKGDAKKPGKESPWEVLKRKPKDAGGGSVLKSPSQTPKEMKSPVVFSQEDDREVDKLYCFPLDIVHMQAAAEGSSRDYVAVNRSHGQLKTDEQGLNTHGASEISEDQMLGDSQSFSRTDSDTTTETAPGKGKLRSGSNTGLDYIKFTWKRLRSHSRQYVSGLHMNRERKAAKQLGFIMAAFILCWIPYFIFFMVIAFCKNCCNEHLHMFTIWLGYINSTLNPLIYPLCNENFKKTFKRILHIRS
In short: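 Radioligand competition on membranes from a cell line transfected with the human target, incubated under optimized conditions. Stopped by rapid filtration. Ki by Cheng-Prusoff.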

[8] = target: 5-hydroxytryptamine receptor 7 (Homo sapiens, UniProt P34969); assay: Inhibition of [3H]5-HT binding to 5-hydroxytryptamine 7 receptor; in short: as §1
Chain of 5-hydroxytryptamine receptor 7 (P34969 whole entry): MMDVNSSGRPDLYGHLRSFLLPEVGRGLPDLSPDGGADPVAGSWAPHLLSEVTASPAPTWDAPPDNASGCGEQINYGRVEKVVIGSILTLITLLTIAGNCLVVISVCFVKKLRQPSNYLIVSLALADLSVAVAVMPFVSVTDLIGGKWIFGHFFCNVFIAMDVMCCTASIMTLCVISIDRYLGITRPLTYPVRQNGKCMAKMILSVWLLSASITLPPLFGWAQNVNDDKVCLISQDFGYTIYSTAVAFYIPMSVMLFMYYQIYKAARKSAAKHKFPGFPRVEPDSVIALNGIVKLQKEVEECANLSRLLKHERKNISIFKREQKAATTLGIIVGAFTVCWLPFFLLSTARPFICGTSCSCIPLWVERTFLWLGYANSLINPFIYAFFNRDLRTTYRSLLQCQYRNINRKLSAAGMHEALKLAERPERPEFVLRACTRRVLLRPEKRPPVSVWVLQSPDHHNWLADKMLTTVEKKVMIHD

Rattus norvegicus [9] = assay: Effective dose concentration for antagonism ofpCA-Induced excitation was determined by subcutaneous administration; format: functional, organism-based
In short: (§2)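 Male Wistar rats (200-250 g), fasted overnight, given test compound or solvent sc before challenge. Loss of righting induced by medetomidine 0.10 mg/kg iv; reversal means no loss of righting. Excitation induced by pCA 5 mg/10 mL/kg sc and scored 0-3 over 15 min starting 45 min after pCA; inhibition means score <2.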

Rattus norvegicus [10] = assay: Effective dose concentration for reversal of medetomidine-Induced loss of righting was determined by subcutaneous administration; format: functional, organism-based; in short: as §2
[11] = target: Sodium-dependent serotonin transporter (Homo sapiens, UniProt P31645); assay: Binding affinity for serotonin transporter
Chain of Sodium-dependent serotonin transporter (P31645 whole entry): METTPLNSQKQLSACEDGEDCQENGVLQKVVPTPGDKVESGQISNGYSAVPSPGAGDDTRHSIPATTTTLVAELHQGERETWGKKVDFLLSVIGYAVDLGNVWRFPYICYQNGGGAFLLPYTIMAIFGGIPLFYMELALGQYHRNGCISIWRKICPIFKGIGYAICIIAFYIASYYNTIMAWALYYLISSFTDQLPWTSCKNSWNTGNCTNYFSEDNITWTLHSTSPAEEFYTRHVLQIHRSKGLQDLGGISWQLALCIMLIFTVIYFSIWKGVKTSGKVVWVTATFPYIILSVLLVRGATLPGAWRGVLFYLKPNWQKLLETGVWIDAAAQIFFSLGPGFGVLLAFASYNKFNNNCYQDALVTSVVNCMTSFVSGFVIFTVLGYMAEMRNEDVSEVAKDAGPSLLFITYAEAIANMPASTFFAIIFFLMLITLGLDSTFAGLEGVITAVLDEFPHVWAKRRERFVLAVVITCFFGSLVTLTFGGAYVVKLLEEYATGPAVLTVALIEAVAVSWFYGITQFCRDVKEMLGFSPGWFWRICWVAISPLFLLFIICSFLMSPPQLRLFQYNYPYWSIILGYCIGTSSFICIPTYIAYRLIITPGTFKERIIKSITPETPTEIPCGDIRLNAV
In short: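 Human platelet membranes (50 µg protein) in 50 mM Tris-HCl pH 7.4 with 120 mM NaCl and 5 mM KCl. Competition against [3H]paroxetine (0.5 nM), 60 min at 25 °C. Nonspecific binding defined with imipramine (1 µM). Filtration over 0.1% PEI-presoaked GF/B, washed with incubation buffer. Sigmoidal fit of specific binding; Ki via Cheng-Prusoff.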

[12] = target: T5, Alpha-2C adrenergic receptor (Homo sapiens, UniProt P18825); assay: Binding affinity for alpha-2C adrenergic receptor
T5 sequence (P18825 whole entry): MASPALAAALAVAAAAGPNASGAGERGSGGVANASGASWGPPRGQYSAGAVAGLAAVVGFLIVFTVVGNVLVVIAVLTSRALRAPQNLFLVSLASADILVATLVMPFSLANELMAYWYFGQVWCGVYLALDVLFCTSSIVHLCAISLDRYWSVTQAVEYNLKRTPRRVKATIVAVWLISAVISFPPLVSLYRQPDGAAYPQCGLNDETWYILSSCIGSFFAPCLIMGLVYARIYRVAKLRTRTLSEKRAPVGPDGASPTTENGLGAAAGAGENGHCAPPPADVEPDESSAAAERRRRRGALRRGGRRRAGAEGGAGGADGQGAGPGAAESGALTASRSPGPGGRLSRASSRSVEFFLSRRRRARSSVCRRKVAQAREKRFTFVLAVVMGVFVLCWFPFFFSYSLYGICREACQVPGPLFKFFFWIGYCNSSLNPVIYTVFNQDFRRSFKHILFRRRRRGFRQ
In short: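 Human alpha2C receptor stably expressed in CHO cell membranes (5-10 µg protein) in 25 mM glycylglycine, pH 7.6. Competition against [3H]rauwolscine (1 nM), 30 min at 25 °C. Nonspecific binding defined with spiroxatrine (1 µM). Rapid filtration over GF/B, washed with ice-cold 50 mM Tris-HCl pH 8.0, scintillation counting. Sigmoidal curves fitted; Ki by Cheng-Prusoff.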

| Compound | ED50 (Rattus norvegicus [1]) | pKi [2] | Ki [3] | pKi [4] | pKi [5] | pKi [6] | pKi [7] | pKi (D(2) dopamine receptor) | pKi (D(4) dopamine receptor) | pKi (Histamine H1 receptor) | pKi [8] | ED50 (Rattus norvegicus [9]) | ED50 (Rattus norvegicus [10]) | pKi [11] | pKi [12] |
| --- | --- | --- | --- | --- | --- | --- | --- | --- | --- | --- | --- | --- | --- | --- | --- |
| COc1cccc2c1CCC[C@H]2CN(C)CCc1ccc2ccoc2c1 | > 10 mg/kg | < 6.00 | > 1000 nM | < 6.00 | < 6.00 | < 6.00 | < 6.00 | < 6.00 | 6.63 | < 6.00 |  |  |  |  |  |
| Fc1ccc2c(c1)CC(CC1CN=CN1)C2 (stereo not drawn) |  | < 6.00 | > 1000 nM | 6.44 | < 6.00 | 6.11 | < 6.00 | < 6.00 |  | < 6.00 | < 6.00 |  |  |  |  |
| COc1cc2c(cc1OC)C1=NO[C@@H](CN3CCN(C/C=C(\C)c4ccccc4)CC3)[C@@H]1CN2 |  |  |  |  |  |  |  |  |  |  |  | 7.9 mg/kg | 2.5 mg/kg | 7.82 | 8.44 |
